Assay outcomes as filed in PubChem.
H69AR growth 86K: growth inhibitors of human H69AR lung tumor cells; H69AR lung tumor viability, ATP luminescence, 72 h; active compounds read low; viability, % at 10 µM; 85,000 compounds, 6% hits;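 active = viability at or below 40%; inactive = viability above 40%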;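 also: multidrug resistant small cell line overexpressing MRP-1 efflux transporter; 100% = mean luminescence of untreated control wells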
Lung fibro prol: blocks proliferation of human lung fibroblasts | LL 47 human lung fibroblast viability, ATP luminescence; active compounds read low | viability, % at 10 µM | 85,000 compounds, 1.1% hits;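 active = viability at or below 50% in the single dose screen; inactive = viability above 50%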;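 also: compound exposure lasted 72 h before the ATP readout; 100% = median luminescence of untreated cell-only wells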
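Material: human LL 47 lung fibroblast cells; quantity: 1,150 cells/well; medium: IMEM plus 15% FBS; doses: 0.1% DMSO in all compound wells; timing: overnight attachment after seeding, then 72 h compound exposure at 37 °C; detection: CellTiter-Glo luminescence; measure: % viability of median cell-only signal; controls: cell-only wells, no compound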
Jurkat tox 60K: cytotoxicity toward Jurkat cells; Jurkat E6.1 viability, ATP luminescence, 48 h; inhibition, % at 4 µM; 56,000 compounds, 1.2% hits; AID 463;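 active = inhibition above the mean inhibition of all tested compounds plus 3 SD, cut at about 28% in these data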
Ecoli tolC: growth inhibitors of E. coli BW25113 tolC mutant | growth inhibition, % at 10 µM (by protocol) | OD615 | 65,000 compounds, 2.2% hits;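 active = growth inhibition at or above a cutoff equal to the mean over every tested compound plus 3 SD, cut at about 60% in these data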;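 also: growth measured after 20 h incubation at 37 °C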
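Material: E. coli BW25113 ΔtolC::kan, tolC deletion mutant strain. Measure: percent growth inhibition. Schedule: 37 °C, 20 h exposure. Doses: single-point testing at 10 µM. Signal: A615 absorbance measurement. Buffer or medium: kanamycin-containing LB broth (50 µg/mL).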
HUVEC prolif 384: blocks proliferation of human endothelial cells; HUVEC proliferation, CellTiter-Glo luminescence, 72 h; active compounds read low; viability, % at 10 µM (by protocol); 86,000 compounds, 1.1% hits;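 active = viability at or below 30%; inactive = viability above 30%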;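 also: 100% = median luminescence of DMSO-only cell control wells on each plate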
E coli WT exp: growth inhibitors of E. coli BW25113 wild type; OD600 absorbance; growth inhibition, % at 100 µM; 98,000 compounds, 0.15% hits;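 active = growth inhibition above about 50% at one test dose, limit read from the data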;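 also: growth measured after 20 h incubation at 37 °C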
Numbers without * were called inactive; x = no result given. Rows were chosen to be rich in hits. Some 6.4% of all compounds tested hit in one or more screens of this group.

SMILES	H69AR growth 86K	Lung fibro prol	Jurkat tox 60K	Ecoli tolC	HUVEC prolif 384	E coli WT exp
COCc1cc(C)nc2sc3c(=O)oc(C)nc3c12	97.7	102.6	-3.6	66.1*	87.4	4.0
COc1ccc(N2CCN(Cc3nc(N)nc(Nc4ccccc4OC)n3)CC2)cc1	7.7*	103.1	-7.2	21.1	97.5	4.0
Cc1ccc(S(=O)(=O)Oc2ccc(C(c3c(C)[nH][nH]c3=O)c3c(C)[nH][nH]c3=O)cc2)cc1	99.3	102.5	x	x	89.6	-4.0
c1ccc(Cn2ncc3c2ncn2nc(-c4ccncc4)nc32)cc1	84.5	99.4	-3.5	0.1	97.5	x
COc1ccc(N2CCN(CCNC(=O)CCS(=O)(=O)c3cccc4nsnc34)CC2)cc1	x	x	x	-8.5	x	x
O=C(Nc1ccc(Cl)c(C(F)(F)F)c1)NC1CC2CCCC(C1)N2C1CC1 (configuration not stated)	34.1*	91.8	x	x	12.1*	x
CCOC(=O)C1=C(N)n2c(s/c(=C/c3ccco3)c2=O)=C(C(=O)OC)C1c1ccco1 (configuration not stated)	4.8*	80.3	21.3	2.5	12.7*	-15.0
CC(C)CNC(=O)CN(C1CCCCC1)S(=O)(=O)c1ccccc1	86.2	93.3	x	-1.8	108.6	-2.0
COc1ccc(/C=N/N2CCN(c3ccccc3OC)CC2)cc1OC	x	x	x	x	x	8.0
Cc1nc2sc(C(c3ccccc3)N3CCN(c4ccccc4F)CC3)c(O)n2n1 (configuration not stated)	102.3	97.8	2.0	11.8	95.2	5.0
Cc1ccc(C(=O)CN(C(=O)c2ccc(Cl)c(Cl)c2)N2C(=O)C3C4C=CC(C4)C3C2=O)cc1 (configuration not stated)	x	x	x	x	x	-15.0
COc1cc(NC(=O)c2cc(-c3cccs3)on2)cc(OC)c1OC	22.7*	96.2	63.8*	12.8	66.7	-7.0
Cn1c(C(=O)N2CCN(Cc3ccc4c(c3)OCO4)CC2)cc2c(=O)n(C)c3ccccc3c21	37.7*	92.5	1.4	15.3	82.0	-6.0
Cc1ccc(C(=O)Nc2nc3ccc(S(C)(=O)=O)cc3s2)s1	38.4*	101.0	9.7	-19.1	84.9	-9.0
Cc1ccc(C)c(N2CCN(c3nnnn3-c3ccccc3)CC2)c1	19.9*	84.5	x	x	89.1	-11.0
O=C(Nc1ccc(N2CCN(C(=O)c3ccccc3)CC2)c(Cl)c1)c1ccco1	72.9	95.7	7.1	17.1	69.8	-9.0
c1ccc2c(CSCCc3ccncc3)cccc2c1	33.9*	102.7	x	x	85.3	2.0
CC(C)(C)NC(=O)c1ccccc1-c1nc(-c2ccccc2Cl)no1	81.2	103.2	2.9	5.2	101.3	10.0
Cc1noc(C)c1S(=O)(=O)Nc1ccc(C(=O)N2CCCCC2)cc1	94.4	109.1	x	x	101.5	-5.0
CCNc1nc(SCc2ccccc2)nc(N2CCOCC2)n1	77.2	71.0	-2.3	65.8*	110.4	2.0
COc1cccc(-n2nnnc2SCC(=O)c2cc(OC)ccc2OC)c1	40.3	94.9	13.6	-8.4	74.0	1.0
FC(F)(F)c1cccc(N2CCN(c3nnnn3-c3ccccc3)CC2)c1	72.5	98.0	7.6	69.3*	98.5	1.0
Cc1c(NC(=O)c2cc3nc(-c4ccc(Cl)cc4)cc(C(F)(F)F)n3n2)c(=O)n(-c2ccccc2)n1C	18.2*	112.0	x	x	94.5	x
N#CCc1nnc2n1-c1ccccc1CCC2	102.7	105.3	5.3	-20.1	90.1	2.0
COc1ccc(NS(=O)(=O)c2cccc(-c3nnc(-c4ccccc4)o3)c2)cc1	84.9	103.3	x	x	91.7	x
SMILES	H69AR growth 86K	Lung fibro prol	Jurkat tox 60K	Ecoli tolC	HUVEC prolif 384	E coli WT exp
CC(=O)N1CCN(c2ccccc2NC(=O)COc2ccc(Cl)cc2Cl)CC1	56.8	84.1	6.8	25.0	92.2	0.0
Cc1ccc(C)c(N2CCN(C(=O)c3cc4sccc4n3C)CC2)c1	93.8	x	-1.2	76.3*	90.5	-6.0
Cc1cccc2sc(NC(=O)CN(C)S(=O)(=O)c3ccc(Br)s3)nc12	106.1	96.3	x	92.3*	67.0	-10.0
Cc1onc(-c2ccccc2)c1C(=O)Nc1sc2c(c1C#N)CCC2	16.1*	75.9	49.4*	69.6*	67.8	-1.0
COc1cc(NC(=O)Nc2cccc(Cl)c2)c(OC)cc1NC(=O)CN1CCCCC1	7.8*	103.2	0.7	29.9	12.3*	-7.0
CC(=O)c1c(C)nc(-c2ccc3c(c2)OCO3)n1O	84.4	104.5	-4.2	-4.0	81.3	-3.0
Cc1noc(C)c1C(=O)OC(C(=O)NC1CCCC1)c1ccc(F)cc1 (configuration not stated)	98.9	97.1	2.3	13.4	102.8	0.0
COc1ccc2c(c1OC)C(=O)N1c3ccccc3C(=O)N(c3ccc(F)cc3)C21 (configuration not stated)	11.8*	93.2	x	10.2	88.2	-4.0
CC(NC(=O)Cn1nnc(-c2ccncc2)n1)c1ccccc1 (configuration not stated)	89.3	93.2	x	x	82.5	x
COC(=O)Cn1nnc(-c2cccc(OC)c2)n1	100.9	100.5	4.4	-27.8	98.8	4.0
Cc1cc(S(=O)(=O)N(Cc2ccccn2)Cc2ccco2)ccc1-n1cnnn1	86.6	93.1	x	14.2	100.3	-3.0
CC(=O)c1ccc(-n2nncc2C(C)(C)C)cc1	89.0	92.9	x	-7.3	96.4	-2.0
O=C1CC(c2ccccc2)CC(O)=C1C=NCc1ccc(Cl)cc1 (configuration not stated)	x	x	x	x	x	-7.0
COc1ccc(CCCNC(=O)CC#N)cc1OC	88.1	85.5	x	1.6	89.2	-7.0
CCCc1cc(O)c2c(C)cc(=O)oc2c1	84.4	87.1	x	x	77.8	x
COCCN(C(=O)Cc1cccs1)C(C(=O)NCc1ccc(OC)cc1)c1ccccc1 (configuration not stated)	x	x	x	x	x	-7.0
COc1cc(NC(=O)c2cc(-c3cccc(O)c3)on2)cc(OC)c1OC	28.0*	91.9	21.4	-6.7	65.8	-11.0
CC(C)(C)OC(=O)N1CCC[C@H]1c1nnc(SCc2c(Cl)cccc2Cl)o1	78.5	92.4	5.4	79.0*	116.8	5.0
CCOc1ccc(N(CC(=O)Nc2cccc(OC)c2)S(=O)(=O)c2c(C)noc2C)cc1	71.7	89.3	7.7	70.1*	88.0	-21.0
Cc1cc(C(=O)Nc2nc3ccc(S(C)(=O)=O)cc3s2)c(C)o1	51.3	45.9*	0.9	-3.8	94.4	-1.0
Cc1nc2ccc(F)cc2cc1C(=O)NC(C)C	95.0	91.8	-7.8	-13.1	104.3	2.0
Cn1nc([N+](=O)[O-])nc1Sc1nnc(-c2ccccc2)o1	2.6*	66.6	x	x	62.3	12.0
Cc1nnc(SCCn2c(N3CCCC(C)C3)nc3c2c(=O)n(C)c(=O)n3C)s1 (configuration not stated)	92.1	96.7	-5.1	13.4	88.0	5.0
O=C(Oc1cccc2cccnc12)c1cccs1	1.6*	3.4*	-3.1	-4.4	51.7	13.0
O=C(CN(C1CC1)S(=O)(=O)c1ccc(S(=O)(=O)NC2CCCCC2)cc1)Nc1ccccc1	58.3	90.2	11.1	82.9*	82.5	-12.0
Cc1oc2c(CN3CCCC3)c(O)ccc2c(=O)c1-c1ccc(Br)cc1	89.8	97.5	-0.2	76.8*	92.1	1.0
